According to ChEMBL document CHEMBL4011643, “Triaryl Benzimidazoles as a New Class of Antibacterial Agents against Resistant Pathogenic Microorganisms” (J Med Chem, 2017):
Converted amounts (≈) assume the structure as drawn. The source made the active and inactive calls. The calls are words filed in the database; no cut-off is given here.

Assays:
Acinetobacter baumannii [1] = assay: Antibacterial activity against Acinetobacter baumannii ATCC 17978 after 20 hrs in the presence of Pa-beta-N and magnesium ions by broth microdilution method; assay type: functional; conditions: ATCC 17978, 20 h
Procedure, shortened: (§1)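 Broth microdilution in Tryptic Soy Broth, done in triplicate. Growth was read as OD600 after 20 h. MIC is the lowest drug concentration giving OD600 below 0.1.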

Klebsiella pneumoniae [2] = assay: Antibacterial activity against Klebsiella pneumoniae M6 after 20 hrs in the presence of Pa-beta-N and magnesium ions by broth microdilution method; assay type: functional; conditions: M6, 20 h; procedure, shortened: as §1
Klebsiella pneumoniae [3] = assay: Antibacterial activity against Klebsiella pneumoniae NCTC 13368 after 20 hrs in the presence of PMBN by broth microdilution method; assay type: functional; conditions: NCTC 13368, 20 h; procedure, shortened: as §1
Acinetobacter baumannii [4] = assay: Antibacterial activity against Acinetobacter baumannii AYE after 20 hrs in the presence of PMBN by broth microdilution method; assay type: functional; procedure, shortened: as §1
Acinetobacter baumannii [5] = assay: Antibacterial activity against Acinetobacter baumannii AYE after 20 hrs in the presence of Pa-beta-N and magnesium ions by broth microdilution method; assay type: functional; procedure, shortened: as §1
Enterococcus faecium = assay: Antibacterial activity against vancomycin-resistant Enterococcus faecium NCTC 12204 after 20 hrs by broth microdilution method; assay type: functional; conditions: NCTC 12204, 20 h
Procedure, shortened: (§2)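 Broth microdilution in Tryptic Soy Broth; growth read as OD600 after 20 h. MIC taken as the lowest drug concentration giving OD600 below 0.1. Run in triplicate.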

Acinetobacter baumannii [6] = assay: Antibacterial activity against Acinetobacter baumannii ATCC 17978 after 20 hrs by broth microdilution method; assay type: functional; conditions: ATCC 17978, 20 h; procedure, shortened: as §1
Acinetobacter baumannii [7] = assay: Antibacterial activity against Acinetobacter baumannii ATCC 17978 after 20 hrs in the presence of PMBN by broth microdilution method; assay type: functional; conditions: ATCC 17978, 20 h; procedure, shortened: as §1
Enterococcus faecalis [8] = assay: Bactericidal activity against vancomycin-resistant Enterococcus faecalis NCTC 12201 assessed as time required to kill bacteria by >6 log10CFU/ml at 4 times MIC by Miles Misra dilution method; assay type: functional
Procedure, shortened: (§3)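 Flasks of TSB inoculated at ~10^6 cfu/mL, compound added at 4 × MIC, shaken at 200 rpm and 37 °C. Samples taken at 1, 2, 4, 6 and 24 h and plated by Miles Misra dilution for CFU/mL. Bactericidal means a loss of >3 log CFU/mL. Three independent repeats, error bars SD.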

Pseudomonas aeruginosa [9] = assay: Antibacterial activity against Pseudomonas aeruginosa PAO1 after 20 hrs in the presence of PMBN by broth microdilution method; assay type: functional; conditions: PAO1, 20 h; procedure, shortened: as §1
Klebsiella pneumoniae [10] = assay: Antibacterial activity against Klebsiella pneumoniae M6 after 20 hrs in the presence of PMBN by broth microdilution method; assay type: functional; conditions: M6, 20 h; procedure, shortened: as §1
Pseudomonas aeruginosa [11] = assay: Antibacterial activity against Pseudomonas aeruginosa NCTC 13437 after 20 hrs in the presence of PMBN by broth microdilution method; assay type: functional; conditions: NCTC 13437, 20 h; procedure, shortened: as §1
Pseudomonas aeruginosa [12] = assay: Antibacterial activity against Pseudomonas aeruginosa PAO1 after 20 hrs in the presence of Pa-beta-N and magnesium ions by broth microdilution method; assay type: functional; conditions: PAO1, 20 h; procedure, shortened: as §1
Staphylococcus aureus [13] = assay: Bactericidal activity against methicillin-resistant Staphylococcus aureus EMRSA-15 assessed as time required to kill bacteria by >6 log10CFU/ml at 4 times MIC by Miles Misra dilution method; assay type: functional; procedure, shortened: as §3
Staphylococcus aureus [14] = assay: Antibacterial activity against methicillin-resistant Staphylococcus aureus MRSA252 after 20 hrs by broth microdilution method; assay type: functional; conditions: MRSA252, 20 h; procedure, shortened: as §2
Enterococcus faecalis [15] = assay: Bactericidal activity against vancomycin-resistant Enterococcus faecalis NCTC 12201 at 4 times MIC after 24 hrs by Miles Misra dilution method; assay type: functional; procedure, shortened: as §3
Klebsiella pneumoniae [16] = assay: Antibacterial activity against Klebsiella pneumoniae NCTC 13368 after 20 hrs by broth microdilution method; assay type: functional; conditions: NCTC 13368, 20 h; procedure, shortened: as §1
Pseudomonas aeruginosa [17] = assay: Antibacterial activity against Pseudomonas aeruginosa NCTC 13437 after 20 hrs in the presence of Pa-beta-N and magnesium ions by broth microdilution method; assay type: functional; conditions: NCTC 13437, 20 h; procedure, shortened: as §1
Staphylococcus aureus [18] = assay: Antibacterial activity against methicillin-resistant Staphylococcus aureus EMRSA-15 after 20 hrs by broth microdilution method; assay type: functional; conditions: EMRSA-15, 20 h; procedure, shortened: as §2
Pseudomonas aeruginosa [19] = assay: Antibacterial activity against Pseudomonas aeruginosa PAO1 after 20 hrs by broth microdilution method; assay type: functional; conditions: PAO1, 20 h; procedure, shortened: as §1
Klebsiella pneumoniae [20] = assay: Antibacterial activity against Klebsiella pneumoniae NCTC 13368 after 20 hrs in the presence of Pa-beta-N and magnesium ions by broth microdilution method; assay type: functional; conditions: NCTC 13368, 20 h; procedure, shortened: as §1
Enterococcus faecalis [21] = assay: Antibacterial activity against vancomycin-resistant Enterococcus faecalis NCTC 12201 after 20 hrs by broth microdilution method; assay type: functional; conditions: NCTC 12201, 20 h; procedure, shortened: as §2
[22] = Cytotoxicity against human HeLa cells assessed as cell viability at 25 uM after 24 hrs by MTT assay; assay type: cell-based; conditions: read-out: Activity
Procedure, shortened: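 HeLa cells, 10000 per well, were grown at 37 °C in 5% CO2 and allowed to settle for 24 h. Compound was then added in triplicate for 24 h of continuous exposure. Viability was read by MTT colorimetry, with absorbance at 570 nm.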

Pseudomonas aeruginosa [23] = assay: Antibacterial activity against Pseudomonas aeruginosa NCTC 13437 after 20 hrs by broth microdilution method; assay type: functional; conditions: NCTC 13437, 20 h; procedure, shortened: as §1
[24] = Stabilization of FAM/TAMRA-labeled AT-rich DNA duplex (unknown origin) assessed as change in melting temperature at 1 uM by FRET-based assay
Procedure, shortened: (§4)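 FRET melting of a FAM/TAMRA-labelled AT-rich oligonucleotide, 400 nM working solution in 50 mM potassium, 50 mM cacodylate, pH 7.4. DNA was annealed at 85 °C for 6 min, then held at 25 °C for 5 h, and mixed 1:1 with sample. Fluorescence was read every 0.5 °C from 30 to 100 °C, with a 30 s hold per step. ΔTm is measured against the blank, in triplicate.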

Klebsiella pneumoniae [25] = assay: Antibacterial activity against Klebsiella pneumoniae M6 after 20 hrs by broth microdilution method; assay type: functional; conditions: M6, 20 h; procedure, shortened: as §1
Enterococcus faecalis [26] = assay: Antibacterial activity against vancomycin-sensitive Enterococcus faecalis NCTC 775 after 20 hrs by broth microdilution method; assay type: functional; conditions: NCTC 775, 20 h; procedure, shortened: as §1
Staphylococcus aureus [27] = assay: Antibacterial activity against methicillin-sensitive Staphylococcus aureus ATCC 9144 after 20 hrs by broth microdilution method; assay type: functional; conditions: ATCC 9144, 20 h; procedure, shortened: as §1
[28] = Stabilization of FAM/TAMRA-labeled AT-rich DNA duplex (unknown origin) assessed as change in melting temperature at 5 uM by FRET-based assay; procedure, shortened: as §4
Acinetobacter baumannii [29] = assay: Antibacterial activity against Acinetobacter baumannii AYE after 20 hrs by broth microdilution method; assay type: functional; procedure, shortened: as §1

Work on `Cc1nc2ccc(C(=O)Nc3cccc(-c4ccc(-n5c(C)nc6cc(C(=O)NCCN(C)C)ccc65)nc4)c3)cc2[nH]1` yielded an MIC (Acinetobacter baumannii [1]) of 32 µg/mL, an MIC (Klebsiella pneumoniae [2]) of over 32 µg/mL and an MIC (Klebsiella pneumoniae [3]) of over 32 µg/mL. The MIC (Acinetobacter baumannii [4]) was 32 µg/mL, the MIC (Acinetobacter baumannii [5]) was over 32 µg/mL and the MIC (Enterococcus faecium) was 2 µg/mL (≈ 3.49 µM). It also gave an MIC (Acinetobacter baumannii [6]) of over 32 µg/mL, an MIC (Acinetobacter baumannii [7]) of 32 µg/mL and a Time (Enterococcus faecalis [8]) of 4 h. For the same compound, the MIC (Pseudomonas aeruginosa [9]) was over 32 µg/mL, the MIC (Klebsiella pneumoniae [10]) was 16 µg/mL and the MIC (Pseudomonas aeruginosa [11]) was over 32 µg/mL. The MIC (Pseudomonas aeruginosa [12]) was over 32 µg/mL, the Time (Staphylococcus aureus [13]) was 4 h and the MIC (Staphylococcus aureus [14]) was 8 µg/mL (≈ 14 µM). For the same compound, the Activity (Enterococcus faecalis [15]) was “inactive”, the MIC (Klebsiella pneumoniae [16]) was over 32 µg/mL and the MIC (Pseudomonas aeruginosa [17]) was over 32 µg/mL. It also gave an MIC (Staphylococcus aureus [18]) of 2 µg/mL (≈ 3.49 µM), an MIC (Pseudomonas aeruginosa [19]) of over 32 µg/mL and an MIC (Klebsiella pneumoniae [20]) of over 32 µg/mL. For the same compound, the MIC (Enterococcus faecalis [21]) was 1 µg/mL (≈ 1.75 µM), the viability at 24 h, 25 µM [22] was over 98% and the MIC (Pseudomonas aeruginosa [23]) was over 32 µg/mL. The deltaTm [24] was 0.2 °C, the MIC (Klebsiella pneumoniae [25]) was over 32 µg/mL and the MIC (Enterococcus faecalis [26]) was 4 µg/mL (≈ 6.98 µM). The MIC (Staphylococcus aureus [27]) was 2 µg/mL (≈ 3.49 µM), the deltaTm [28] was 0.9 °C and the MIC (Acinetobacter baumannii [29]) was over 32 µg/mL.
